Source: ChEMBL document CHEMBL4196220, “Synthesis and Discovery of Arylpiperidinylquinazolines: New Inhibitors of the Vesicular Monoamine Transporter” (J Med Chem, 2018)
Activity calls are given as the source filed them. No cut-off for these calls is given here.

Experiments:
[1] = target: T1, Synaptic vesicular amine transporter (Homo sapiens, UniProt Q05940); experiment: Displacement of [3H](+)-syn-Ethyl 1-(2-(2,4-Dioxo-1,2-dihydroquinazolin-3(4H)-yl)ethyl)-4-(4-fluorophenyl)piperidine-3-carboxylate from human VMAT2 expressed in HEK293 cell membranes incubated for 60 mins by scintillation counting method
Method in brief: (§1)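 Membranes from confluent HEK-293 cells stably expressing human VMAT2, prepared by osmotic shock and restored with Tris/K tartrate/MgSO4. About 50−75 μg protein per assay with [3H](+)-5b at 50−100 nM final. Incubated 60 min at 4 °C in the dark. Filtration, then beta counting.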

[2] = target: T1, Synaptic vesicular amine transporter; experiment: Inhibition of human VMAT2 expressed in HEK293 cell membranes assessed as reduction in [3H[-5HT uptake pre-incubated for 10 mins before [3H[-5HT addition and measured after 6 mins; type: cell-based
Method in brief: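 Vesicular membranes from HEK-hVMAT2 cells: differential centrifugation, osmotic shock, then resuspension in uptake buffer (tartrate/Tris/KCl/MgSO4, ascorbate, tropolone, pargyline, pH 7.4, 2 mM MgATP). Drug preincubation 10 min at 30 °C. Stopped by filtration. Duplicate wells, IC50.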

[3] = target: 5-hydroxytryptamine receptor 2A (Homo sapiens, UniProt P28223); experiment: biochemical; type: cell-based, HEK293
[4] = target: T1, Synaptic vesicular amine transporter; experiment: Displacement of [3H]reserpine from human VMAT2 expressed in HEK293 cell membranes incubated for 60 mins by scintillation counting method
[5] = target: T1, Synaptic vesicular amine transporter; experiment: Displacement of [3H]DHTB from human VMAT2 expressed in HEK293 cell membranes incubated for 90 mins by microbeta scintillation counting method
Method in brief: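 Tris buffer without ATP, 90 min at room temperature. Nonspecific binding defined with 2 μM DHTB. Filtermat filtration and microBeta counting. Test compounds 1 nM–10 μM.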

[6] = target: Synaptic vesicular amine transporter (Mus musculus, UniProt Q8BRU6); experiment: Inhibition of VMAT2 in C57Bl/6J mouse striatal membranes assessed as reduction in [3H[-5HT uptake pre-incubated for 10 mins before [3H[-5HT addition and measured after 8 mins; type: cell membranes, Striatum, Membrane
HEK293 [7] = experiment: Cytotoxicity in HEK293 cells expressing human VMAT2 assessed as reduction in cell viability at 10 uM incubated for 24 hrs by MTT assay; type: cell-based; conditions: hek293, 24 h
Method in brief: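 HEK-VMAT2 cells plated at 5 × 10^4 per well. Drugs added on day 2 to triplicate wells, all with 0.1% DMSO, for 24 h. MTT reagent then 2 h at 37 °C, solvent added, read at 590 nm. Values normalized to control cells. One-way ANOVA with post hoc test.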

[8] = target: T1, Synaptic vesicular amine transporter; experiment: Binding affinity to human VMAT2 expressed in HEK293 cell membranes by scintillation counting method based saturation binding assay
Method in brief: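 Saturation binding on HEK-VMAT2 membranes, with duplicate points mixing labeled and unlabeled ligand. [3H](+)-5b: 5–600 nM, 60 min at 4 °C in the dark, buffer with 2 mM MgATP. 3−4 independent experiments.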

[9] = target: T1, Synaptic vesicular amine transporter; experiment: Binding affinity to human VMAT2 expressed in HEK293 cell membranes assessed as observed associate rate constant at 24 to 28 nM in presence of 2 mM Mg-ATP by scintillation counting method; conditions: tested as the 3H-labelled form
Method in brief: (§2)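 Kinetics for the [3H](+)-5b site on HEK-293 membranes expressing human VMAT2, run with 2 mM Mg-ATP. Excess unlabeled ligand of the same kind was used. Association at a single radioligand concentration was fitted as one-phase exponential association to give kobs.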

[10] = target: T1, Synaptic vesicular amine transporter; experiment: Binding affinity to human VMAT2 expressed in HEK293 cell membranes assessed as half life at 24 to 28 nM in presence of 2 mM Mg-ATP by scintillation counting method; conditions: tested as the 3H-labelled form; method in brief: as §2
[11] = target: T1, Synaptic vesicular amine transporter; experiment: Binding affinity to human VMAT2 expressed in HEK293 cell membranes in presence of 2 mM Mg-ATP by scintillation counting method; conditions: tested as the 3H-labelled form; method in brief: as §1
[12] = target: Sodium-dependent dopamine transporter (Homo sapiens, UniProt Q01959); experiment: Displacement of [125I]RTI-55 from human DAT expressed in HEK293 cell membranes
Method in brief: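 Total particulate membranes from HEK-293 cells stably expressing hDAT, with [125I]RTI-55 at 40−60 pM. Nonspecific binding defined with 5 μM mazindol.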

[13] = target: T2, 5-hydroxytryptamine receptor 1A (Homo sapiens) (UniProt P08908); experiment: Binding affinity to 5HT1A receptor (unknown origin)
T2 sequence (whole entry): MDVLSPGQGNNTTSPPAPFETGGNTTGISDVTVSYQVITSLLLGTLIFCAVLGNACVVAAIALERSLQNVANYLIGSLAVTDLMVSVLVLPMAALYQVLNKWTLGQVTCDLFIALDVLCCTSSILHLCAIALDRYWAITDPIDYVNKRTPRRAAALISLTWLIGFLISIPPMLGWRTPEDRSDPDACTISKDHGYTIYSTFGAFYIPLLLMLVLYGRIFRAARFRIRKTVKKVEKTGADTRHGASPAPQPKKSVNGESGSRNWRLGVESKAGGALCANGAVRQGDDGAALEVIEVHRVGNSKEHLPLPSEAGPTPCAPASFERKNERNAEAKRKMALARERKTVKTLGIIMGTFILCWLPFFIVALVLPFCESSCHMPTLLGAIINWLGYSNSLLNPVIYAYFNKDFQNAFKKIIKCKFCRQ

[14] = target: Sodium-dependent serotonin transporter (Homo sapiens, UniProt P31645); experiment: Displacement of [125I]RTI-55 from human SERT expressed in HEK293 cell membranes
[15] = target: Sodium-dependent noradrenaline transporter (Homo sapiens, UniProt P23975); experiment: Displacement of [125I]RTI-55 from human NET expressed in HEK293 cell membranes
HEK293 [16] = experiment: Cytotoxicity in HEK293 cells expressing human VMAT2 assessed as reduction in cell viability at 1 uM incubated for 24 hrs by MTT assay; type: cell-based; conditions: hek293, 24 h
Method in brief: (§3)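 HEK-293 cells stably expressing human VMAT2, seeded at 5 × 10^4 cells/well in DMEM with 10% FetalClone, penicillin/streptomycin and G418. On day 2, compound in DMEM was added to triplicate wells, with 0.1% DMSO in all conditions, for 24 h. MTT reagent was then added for 2 h at 37 °C, followed by solvent. Absorbance read at 590 nm, normalized to control cells, and analyzed by one-way ANOVA with Dunnett's test.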

HEK293 [17] = experiment: Cytotoxicity in HEK293 cells expressing human VMAT2 assessed as reduction in cell viability at 3 uM incubated for 24 hrs by MTT assay; type: cell-based; conditions: hek293, 24 h; method in brief: as §3

Chain of Sodium-dependent dopamine transporter (Q01959 whole entry): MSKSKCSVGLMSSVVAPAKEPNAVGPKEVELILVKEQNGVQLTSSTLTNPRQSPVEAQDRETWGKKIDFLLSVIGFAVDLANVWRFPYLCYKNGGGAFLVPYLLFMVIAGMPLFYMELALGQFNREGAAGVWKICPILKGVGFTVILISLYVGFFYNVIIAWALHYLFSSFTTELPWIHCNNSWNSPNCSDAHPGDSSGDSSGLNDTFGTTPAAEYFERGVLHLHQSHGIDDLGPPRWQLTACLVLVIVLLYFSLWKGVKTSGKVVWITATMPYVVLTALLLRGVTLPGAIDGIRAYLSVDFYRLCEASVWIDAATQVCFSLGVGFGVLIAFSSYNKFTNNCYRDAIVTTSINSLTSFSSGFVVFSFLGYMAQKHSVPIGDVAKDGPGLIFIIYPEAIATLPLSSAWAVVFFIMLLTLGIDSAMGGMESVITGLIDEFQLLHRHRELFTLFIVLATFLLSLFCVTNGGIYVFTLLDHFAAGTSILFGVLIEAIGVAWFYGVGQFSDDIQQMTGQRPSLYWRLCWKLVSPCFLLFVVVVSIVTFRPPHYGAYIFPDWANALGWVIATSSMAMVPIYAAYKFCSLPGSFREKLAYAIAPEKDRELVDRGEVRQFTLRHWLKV
T1 sequence (Q05940 whole entry): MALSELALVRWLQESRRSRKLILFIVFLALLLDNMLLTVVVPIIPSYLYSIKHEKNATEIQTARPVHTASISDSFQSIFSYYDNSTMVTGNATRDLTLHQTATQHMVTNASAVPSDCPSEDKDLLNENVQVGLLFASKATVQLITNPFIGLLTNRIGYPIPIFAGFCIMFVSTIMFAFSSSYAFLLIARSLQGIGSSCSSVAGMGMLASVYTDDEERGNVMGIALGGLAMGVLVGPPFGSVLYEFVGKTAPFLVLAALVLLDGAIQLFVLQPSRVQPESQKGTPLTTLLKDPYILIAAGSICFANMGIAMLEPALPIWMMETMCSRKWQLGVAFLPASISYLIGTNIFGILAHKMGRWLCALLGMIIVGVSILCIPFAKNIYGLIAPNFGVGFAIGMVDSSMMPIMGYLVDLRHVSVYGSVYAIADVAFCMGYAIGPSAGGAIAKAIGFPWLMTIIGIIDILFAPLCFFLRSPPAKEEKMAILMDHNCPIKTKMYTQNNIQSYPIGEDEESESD
Chain of Synaptic vesicular amine transporter (Mus musculus, UniProt Q8BRU6) (Q8BRU6 whole entry): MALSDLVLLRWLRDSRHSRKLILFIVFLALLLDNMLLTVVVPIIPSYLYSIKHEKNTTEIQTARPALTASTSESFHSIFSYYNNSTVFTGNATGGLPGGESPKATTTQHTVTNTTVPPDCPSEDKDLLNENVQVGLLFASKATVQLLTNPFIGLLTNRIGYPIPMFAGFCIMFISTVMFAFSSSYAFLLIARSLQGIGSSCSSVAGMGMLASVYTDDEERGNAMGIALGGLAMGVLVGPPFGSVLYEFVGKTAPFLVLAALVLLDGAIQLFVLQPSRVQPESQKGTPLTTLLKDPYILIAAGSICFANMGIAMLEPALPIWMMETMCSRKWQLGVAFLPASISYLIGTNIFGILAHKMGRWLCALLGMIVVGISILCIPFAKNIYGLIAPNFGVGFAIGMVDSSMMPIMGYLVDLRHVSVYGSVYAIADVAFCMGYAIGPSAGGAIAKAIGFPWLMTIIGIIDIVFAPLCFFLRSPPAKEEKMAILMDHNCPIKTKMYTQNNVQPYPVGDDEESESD
Chain of 5-hydroxytryptamine receptor 2A (P28223 whole entry): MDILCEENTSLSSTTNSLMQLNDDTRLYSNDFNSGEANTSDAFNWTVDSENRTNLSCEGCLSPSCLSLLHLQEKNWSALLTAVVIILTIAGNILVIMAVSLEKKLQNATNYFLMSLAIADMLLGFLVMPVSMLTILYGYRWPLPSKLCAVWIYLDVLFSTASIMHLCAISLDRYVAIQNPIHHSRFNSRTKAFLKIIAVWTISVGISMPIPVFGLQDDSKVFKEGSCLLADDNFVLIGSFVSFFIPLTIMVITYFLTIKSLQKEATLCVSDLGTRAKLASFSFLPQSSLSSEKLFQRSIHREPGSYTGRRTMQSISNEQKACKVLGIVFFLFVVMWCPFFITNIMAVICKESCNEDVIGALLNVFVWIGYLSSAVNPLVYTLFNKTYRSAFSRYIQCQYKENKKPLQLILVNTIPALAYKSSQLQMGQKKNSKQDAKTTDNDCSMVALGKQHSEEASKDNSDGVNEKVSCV
Chain of Sodium-dependent serotonin transporter (P31645 whole entry): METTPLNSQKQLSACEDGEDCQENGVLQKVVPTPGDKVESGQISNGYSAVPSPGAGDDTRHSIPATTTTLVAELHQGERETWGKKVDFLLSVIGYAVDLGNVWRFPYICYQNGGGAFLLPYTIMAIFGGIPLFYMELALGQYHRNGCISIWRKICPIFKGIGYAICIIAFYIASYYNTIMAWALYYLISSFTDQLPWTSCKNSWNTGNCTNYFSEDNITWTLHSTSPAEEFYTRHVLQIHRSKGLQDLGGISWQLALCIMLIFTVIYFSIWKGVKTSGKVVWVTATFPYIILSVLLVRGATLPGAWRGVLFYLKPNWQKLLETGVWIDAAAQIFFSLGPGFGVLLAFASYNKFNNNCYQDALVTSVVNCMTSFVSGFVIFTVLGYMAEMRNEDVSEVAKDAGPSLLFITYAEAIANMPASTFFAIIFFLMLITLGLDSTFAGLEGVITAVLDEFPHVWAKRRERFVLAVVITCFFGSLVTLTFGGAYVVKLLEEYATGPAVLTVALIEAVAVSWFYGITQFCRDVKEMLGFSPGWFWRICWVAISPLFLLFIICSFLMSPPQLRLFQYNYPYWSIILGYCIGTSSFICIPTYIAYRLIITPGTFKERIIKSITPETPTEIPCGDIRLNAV
Chain of Sodium-dependent noradrenaline transporter (P23975 whole entry): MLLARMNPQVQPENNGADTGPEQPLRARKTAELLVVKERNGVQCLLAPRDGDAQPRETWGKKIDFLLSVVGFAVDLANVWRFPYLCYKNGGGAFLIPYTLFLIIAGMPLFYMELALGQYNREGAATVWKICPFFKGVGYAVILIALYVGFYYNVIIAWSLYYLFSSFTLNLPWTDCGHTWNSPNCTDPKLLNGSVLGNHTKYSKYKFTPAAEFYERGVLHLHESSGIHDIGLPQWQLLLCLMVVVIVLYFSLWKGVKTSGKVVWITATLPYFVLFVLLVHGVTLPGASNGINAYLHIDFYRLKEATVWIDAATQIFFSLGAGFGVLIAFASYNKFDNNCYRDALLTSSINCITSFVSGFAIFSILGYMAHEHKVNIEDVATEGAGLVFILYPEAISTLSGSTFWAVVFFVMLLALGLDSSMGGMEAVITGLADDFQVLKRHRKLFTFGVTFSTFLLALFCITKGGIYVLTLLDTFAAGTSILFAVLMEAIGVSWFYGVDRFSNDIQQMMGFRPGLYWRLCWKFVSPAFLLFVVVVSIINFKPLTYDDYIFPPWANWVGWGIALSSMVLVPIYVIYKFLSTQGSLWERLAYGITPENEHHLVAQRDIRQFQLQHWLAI

Structure (SMILES) | Ki [1] | IC50 [2] | Ki [3] | Ki [4] | Ki [5] | IC50 [6] | Activity (HEK293 [7]) | Ki [12] | Activity [13] | also measured
CCC1(O)CC2c3cc(OC)c(OC)cc3CCN2CC1CC(C)C (stereo unspecified) | 1.93 µM | 0.154 µM | > 10 µM | 0.083 µM | 0.064 µM | 0.0496 µM | Non-Toxic |  |  | 
COc1cc2c(cc1OC)C1CC(O)C(CC(C)C)CN1CC2 (stereo unspecified) |  |  | 0.0067 µM |  |  | 0.0198 µM | Non-Toxic |  |  | Bmax [8]: 41.2 pmol/mg
CNC(C)Cc1ccccc1 (stereo unspecified) | 24.5 µM | 3.62 µM | 101 µM | 6.4 µM | 346 µM | 2.74 µM | Non-Toxic |  |  | 
CCOC(=O)[C@H]1CN(CCn2c(=O)[nH]c3ccccc3c2=O)CC[C@H]1c1ccc(F)cc1 |  |  |  |  |  |  |  |  |  | Bmax ([8]; tested as the 3H-labelled form): 13.5 pmol/mg; K [9]: 0.051; T1/2 [10]: < 1 min; fold change (FC) [11]: 15
CCOC(=O)[C@@H]1CN(CCn2c(=O)[nH]c3ccccc3c2=O)CC[C@@H]1c1ccc(F)cc1 (racemic) |  |  | 2.38 µM |  |  | 0.00346 µM | Non-Toxic | 4.17 µM | inactive | 
CCOC(=O)[C@@H]1CN(CCn2c(=O)[nH]c3ccccc3c2=O)CC[C@@H]1c1ccc(C(F)(F)F)cc1 (racemic) | 0.72 µM | 2.9 µM | > 10 µM | > 10 µM | > 10 µM |  |  | > 10 µM | inactive | 
CCOC(=O)[C@@H]1CN(CCn2c(=O)[nH]c3ccccc3c2=O)CC[C@@H]1c1ccc(N(C)C)cc1 (racemic) | 1.96 µM | 5.8 µM | > 10 µM | > 10 µM | > 10 µM |  |  | > 10 µM | inactive | 
CCOC(=O)[C@@H]1CN(CCn2c(=O)[nH]c3ccccc3c2=O)CC[C@@H]1c1ccccc1 (racemic) | 0.287 µM | 0.0197 µM | > 10 µM | 0.07 µM | > 7.7 µM | 0.0091 µM | Non-Toxic | 1.61 µM | inactive | 
CCOC(=O)[C@@H]1CN(CCn2c(=O)[nH]c3ccccc3c2=O)CC[C@@H]1c1cccs1 (racemic) | 0.9 µM | 0.101 µM | > 9.3 µM | 0.45 µM | 6.16 µM | 0.0315 µM | Non-Toxic | > 7.1 µM | inactive | 
CCOC(=O)[C@@H]1CN(CCn2c(=O)[nH]c3ccccc3c2=O)CC[C@@H]1c1cccc(C(F)(F)F)c1 (racemic) | 0.35 µM | 0.125 µM | > 10 µM | 0.99 µM | > 10 µM | 0.0128 µM | Non-Toxic | > 10 µM | inactive | 
CCOC(=O)[C@@H]1CN(CCn2c(=O)[nH]c3ccccc3c2=O)CC[C@@H]1c1ccc(-c2ccccc2)cc1 (racemic) | 3.77 µM | > 10 µM | > 10 µM | > 10 µM | > 10 µM |  |  | > 10 µM | inactive | 
CCOC(=O)[C@@H]1CN(CCn2c(=O)[nH]c3ccccc3c2=O)CC[C@@H]1c1cccc2c1OCCO2 (racemic) |  |  | > 10 µM |  |  |  |  | > 10 µM | inactive | 
CCOC(=O)[C@@H]1CN(CCn2c(=O)[nH]c3ccccc3c2=O)CC[C@H]1c1ccc(F)cc1 (racemic) |  |  | 0.0373 µM |  |  | 0.0247 µM | Non-Toxic | > 9.3 µM | inactive | 
CCOC(=O)[C@@H]1CN(CCn2c(=O)[nH]c3ccccc3c2=O)CC[C@@H]1c1ccc(C)cc1 (racemic) | 0.452 µM | 2.7 µM | > 10 µM | > 10 µM | > 9.1 µM |  |  | 7.3 µM | inactive | 
CCOC(=O)c1ccc([C@H]2CCN(CCn3c(=O)[nH]c4ccccc4c3=O)C[C@H]2C(=O)OCC)cc1 (racemic) |  |  | > 10 µM |  |  |  |  | > 10 µM | inactive | 
CCOC(=O)C1CN(CCn2c(=O)[nH]c3ccccc3c2=O)CCC1c1ccc(F)cc1 (single isomer, unassigned; (+)) [listing 1 of 2 here] |  |  | > 10 µM |  |  | 0.00339 µM | Non-Toxic | 2.44 µM |  | Ki [14]: > 10 µM; Ki [15]: > 10 µM
CCOC(=O)C1CN(CCn2c(=O)[nH]c3ccccc3c2=O)CCC1c1ccc(F)cc1 (single isomer, unassigned; (+)) [listing 2 of 2 here] |  |  |  |  |  |  |  |  | inactive | 
CCOC(=O)C1CN(CCn2c(=O)[nH]c3ccccc3c2=O)CCC1c1ccc(F)cc1 (single isomer, unassigned; (-)) [listing 1 of 2 here] |  |  |  |  |  | 0.0066 µM |  | 9.9 µM |  | Ki ([3]; hek293): > 10 µM
CCOC(=O)C1CN(CCn2c(=O)[nH]c3ccccc3c2=O)CCC1c1ccc(F)cc1 (single isomer, unassigned; (-)) [listing 2 of 2 here] |  |  |  |  |  |  |  |  | inactive | 
O=C(c1ccc(F)cc1)C1CCN(CCn2c(=O)[nH]c3ccccc3c2=O)CC1 [KETANSERIN] | 1.19 µM | 0.18 µM |  | 0.353 µM | 0.077 µM | 0.1 µM | Non-Toxic |  |  | 
CN1[C@@H](CC(=O)c2ccccc2)CCC[C@H]1C[C@H](O)c1ccccc1 [LOBELINE] | 1.95 µM | 4.2 µM | 7.4 µM | 1.84 µM | > 10 µM | 0.381 µM |  |  |  | 
COC(=O)[C@H]1[C@H]2C[C@@H]3c4[nH]c5cc(OC)ccc5c4CCN3C[C@H]2C[C@@H](OC(=O)c2cc(OC)c(OC)c(OC)c2)[C@@H]1OC [RESERPINE] |  |  |  |  |  | 0.00179 µM |  |  |  | Bmax [8]: 0.942 pmol/mg; Activity (HEK293 [16]): Non-Toxic
CN[C@@H]1C[C@H]2O[C@@](C)([C@@H]1OC)n1c3ccccc3c3c4c(c5c6ccccc6n2c5c31)C(=O)NC4 [STAUROSPORINE] |  |  |  |  |  |  |  |  |  | Activity (HEK293 [17]): 60%; Activity (HEK293 [16]): 45%
